Assay results taken from ChEMBL document CHEMBL1926583, “Synthesis and inhibitory activity of thymidine analogues targeting Mycobacterium tuberculosis thymidine monophosphate kinase” (Bioorg Med Chem, 2011).
In brackets after ≈: the same amount, converted by molar mass. Activity calls are given as the source filed them. The rule behind the calls is not given here.

Assays:
[1] = biological target: T1, Thymidylate kinase (Mycobacterium tuberculosis, UniProt P9WKE1); experiment: Competitive inhibition of Mycobacterium tuberculosis TMPK by Lineweaver-Burk analysis
T1 sequence (P9WKE1 whole entry): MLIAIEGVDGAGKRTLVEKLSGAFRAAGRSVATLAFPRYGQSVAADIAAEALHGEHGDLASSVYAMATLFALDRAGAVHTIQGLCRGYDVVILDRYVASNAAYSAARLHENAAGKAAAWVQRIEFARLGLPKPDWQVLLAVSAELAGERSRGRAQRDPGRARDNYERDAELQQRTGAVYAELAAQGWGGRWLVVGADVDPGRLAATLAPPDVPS
How it was run: (§1)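 Coupled spectrophotometric assay at 334 nm (NADH oxidation via pyruvate kinase/lactate dehydrogenase/NDP kinase). Buffer 50 mM Tris-HCl pH 7.4, 50 mM KCl, 2 mM MgCl2, 0.2 mM NADH, 1 mM phosphoenolpyruvate. ATP 0.5 mM and dTMP 0.05 mM held fixed; analogue 0.003–1.5 mM.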

[2] = Selectivity index, ratio of Ki for human TMPK to Ki for Mycobacterium tuberculosis TMPK
[3] = biological target: T2, Thymidylate kinase (Homo sapiens, UniProt P23919); experiment: Competitive inhibition of human TMPK by Lineweaver-Burk analysis; how it was run: as §1
T2 sequence (P23919 whole entry): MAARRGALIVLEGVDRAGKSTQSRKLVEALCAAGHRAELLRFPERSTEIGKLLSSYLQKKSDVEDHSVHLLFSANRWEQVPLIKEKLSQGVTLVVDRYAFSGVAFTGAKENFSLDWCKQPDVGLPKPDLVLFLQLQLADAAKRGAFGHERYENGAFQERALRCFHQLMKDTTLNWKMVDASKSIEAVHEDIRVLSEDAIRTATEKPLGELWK

[4] = biological target: T3, Thymidylate kinase (Homo sapiens) (UniProt P23919); experiment: Competitive inhibition of human TMPK at 1 mM by Lineweaver-Burk analysis; how it was run: as §1
T3 sequence (whole entry): T2 sequence (P23919 whole entry)

[5] = Antimycobacterial activity against Mycobacterium bovis BCG 1173P2 after 8 days by resazurin reduction assay; format: functional, Mycobacterium bovis BCG str. Pasteur 1173P2; settings: Mycobacterium tuberculosis variant bovis BCG, 192 h
How it was run: (§2)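 M. bovis BCG 1173P2 grown in 7H9 Middlebrook broth with 0.2% glycerol and 0.5% Tween-80. Compounds tested as serial 2-fold dilutions, with bacteria at 10^5 per mL. Incubated at 37 °C in humidified normal air for 8 days. Resazurin 0.01% (wt/vol) then added, followed by overnight incubation at 37 °C. Growth read as the OD difference 570 minus 630 nm (blue-to-pink change).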

[6] = biological target: T3, Thymidylate kinase (Homo sapiens); experiment: Competitive inhibition of human TMPK at 0.05 mM by Lineweaver-Burk analysis; how it was run: as §1
[7] = system: Mycobacterium bovis BCG str. Pasteur 1173P2; experiment: Antimycobacterial activity against Mycobacterium bovis BCG 1173P2 at 25 ug/mL after 8 days by resazurin reduction assay; format: functional; how it was run: as §2
[8] = biological target: T4, Thymidylate kinase (Mycobacterium tuberculosis) (UniProt P9WKE1); experiment: Competitive inhibition of Mycobacterium tuberculosis TMPK at 0.05 mM by Lineweaver-Burk analysis; how it was run: as §1
T4 sequence (whole entry): T1 sequence (P9WKE1 whole entry)

Row | Compound | Ki [1] [µM] | other results
1 | Cc1cn([C@H]2C[C@H](n3cc(-c4ccc(Cl)cc4)nn3)[C@@H](CO)O2)c(=O)[nH]c1=S | 15 | –
2 | Cc1cn([C@H]2C[C@H](O)[C@@H](CNc3nnnn3-c3ccc(Cl)c(C(F)(F)F)c3)O2)c(=O)[nH]c1=O | 73 | –
3 | Cc1cn([C@H]2C[C@H](n3cc(-c4ccccc4)nn3)[C@@H](CO)O2)c(=O)[nH]c1=O | 4.2 | –
4 | Cc1cn([C@H]2C[C@H](NC(=O)Nc3ccc(Cl)c(C(F)(F)F)c3)[C@@H](CO)O2)c(=O)[nH]c1=O | 2.8 | Ratio Ki [2]: 34; Ki [3]: 95 µM
5 | Cc1cn([C@H]2C[C@H](n3cc(Cc4ccccc4)nn3)[C@@H](CO)O2)c(=O)[nH]c1=O | 2.7 | Ratio Ki [2]: > 100; inhibition [4]: inactive
6 | Cc1cn([C@H]2C[C@H](O)[C@@H](Cn3cc(-c4ccc(Cl)cc4)nn3)O2)c(=O)[nH]c1=O | 201 | –
7 | Cc1cn([C@@H]2C[C@H](O)[C@@H](CNC(=S)Nc3ccc(Cl)c(C(F)(F)F)c3)O2)c(=O)[nH]c1=S | 0.17 | Ratio Ki [2]: > 100; MIC99 [5]: 25 µg/mL (≈ 50.5 µM); inhibition [6]: inactive; inhibition [7]: 100%
8 | Cc1cn([C@@H]2C[C@H](O)[C@@H](Cn3cc(-c4ccc(Cl)cc4)nn3)O2)c(=O)[nH]c1=O | 9 | –
9 | Cc1cn([C@H]2C[C@H](N=[N+]=[N-])[C@@H](CO)O2)c(=O)[nH]c1=S | ≥ 100 | –
10 | Cc1cn([C@@H]2C[C@H](N=[N+]=[N-])[C@@H](CO)O2)c(=O)[nH]c1=O | 6 | –
11 | Cc1cn([C@@H]2C[C@H](O)[C@@H](CNC(=S)Nc3ccccc3)O2)c(=O)[nH]c1=S | – | MIC99 [5]: > 100 µg/mL; inhibition [8]: inactive
12 | Cc1cn([C@H]2C[C@H](NC(=S)Nc3ccc(Cl)c(C(F)(F)F)c3)[C@@H](CO)O2)c(=O)[nH]c1=O | 9.9 | –
13 | Cc1cn([C@H]2C[C@H](n3nnnc3NCc3ccccc3)[C@@H](CO)O2)c(=O)[nH]c1=O | 2.3 | Ratio Ki [2]: > 100; inhibition [4]: inactive
14 | Cc1cn([C@H]2C[C@H](O)[C@@H](CNC(=S)Nc3ccc(Cl)c(C(F)(F)F)c3)O2)c(=O)[nH]c1=O | 14.5 | –
15 | Cc1cn([C@@H]2C[C@H](n3cc(-c4ccc(Cl)cc4)nn3)[C@@H](CO)O2)c(=O)[nH]c1=O | 35 | –
16 | Cc1cn([C@H]2C[C@H](Nc3nnnn3-c3ccc(Cl)c(C(F)(F)F)c3)[C@@H](CO)O2)c(=O)[nH]c1=O | 45 | –
17 | Cc1cn([C@H]2C[C@H](n3cc(-c4ccc(Cl)cc4)nn3)[C@@H](CO)O2)c(=O)[nH]c1=O | 2.1 | –
